From ChEMBL document CHEMBL5143677, “Small molecule NSAID derivatives for impairing powerhouse in cancer cells” (Bioorg Med Chem, 2022)
Calls of active or inactive are those of the source. No cut-off for these calls is given here.

Assays:
[1] = Cytotoxicity against human RPE-1 cells assessed as reduction in cell viability measured after 24 hrs by MTT assay; assay type: toxicity, cell-based; conditions: RPE-1 cells (TERT-RPE1)
MCF7 [2] = assay: Cytotoxicity against human MCF7 cells assessed as reduction in cell viability measured after 24 hrs by MTT assay; assay type: functional, cell-based; conditions: MCF7, 24 h
MCF7 [3] = assay: Induction of ROS generation in human MCF7 cells assessed as increase in green fluorescence measured after 24 hrs by H2DCFDA dye based confocal microscopy relative to control; assay type: functional
Procedure, shortened: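 After 24 h treatment, MCF7 cells stained with H2DCFDA, which reacts with sub-cellular ROS to give green fluorescent DCF; imaged by confocal microscopy; green signal expressed as fold over non-treated control cells.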

MCF7 [4] = assay: Induction of mitochondrial outer membrane damage in human MCF7 cells assessed as morphological changes by measuring appearance of threadlike structure at IC50 measured after 24 hrs by mitotracker red based confocal microscopy; assay type: cell-based
MCF7 [5] = assay: Induction of mitochondrial outer membrane damage in human MCF7 cells assessed as morphological changes by measuring elongated mitochondria at IC50 measured after 24 hrs by mitotracker red based confocal microscopy; assay type: cell-based
MCF7 [6] = assay: Induction of mitochondrial outer membrane damage in human MCF7 cells assessed as increase in mitochondrial depolarization by measuring reduction in red fluorescence measured after 24 hrs by TMRM dye based confocal microscopy; assay type: cell-based
Procedure, shortened: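 Mitochondrial damage probe: after 24 h exposure MCF7 cells loaded with TMRM, which stains undamaged mitochondria and is effluxed after damage; red fluorescence read by confocal microscopy against non-treated cells.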

MCF7 [7] = assay: Induction of mitochondrial outer membrane damage in human MCF7 cells assessed as increase in mitochondrial depolarization by measuring increase in green fluorescence measured after 24 hrs by JC1 dye based confocal microscopy; assay type: cell-based
Procedure, shortened: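 MCF7 cells treated 24 h, then incubated with JC1 (green monomer emission 525 nm, red aggregate 590 nm); confocal imaging, depolarization expressed as J-monomer:J-aggregate ratio versus non-treated control.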

MCF7 [8] = assay: Induction of apoptosis in human MCF7 cells assessed as reduction in Bcl-2 expression measured after 24 hrs by Western blot analysis; assay type: functional, cell-based
Procedure, shortened: (§1)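 MCF7 cells treated 24 h; whole-cell proteins separated by gel electrophoresis and Bcl-2 and caspase-3 detected by Western blot, compared with control cells.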

MCF7 [9] = assay: Induction of apoptosis in human MCF7 cells assessed as increase in red fluorescence at IC50 measured after 24 hrs by propidium iodide staining based confocal laser scanning microscopy; assay type: functional, cell-based
Procedure, shortened: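 Following 24 h treatment, MCF7 cells incubated with propidium iodide, which binds DNA of apoptotic and necrotic cells; red fluorescence read by confocal microscopy against non-treated cells.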

MCF7 [10] = assay: Induction of apoptosis in human MCF7 cells assessed as reduction in caspase-3 expression measured after 24 hrs by Western blot analysis; assay type: functional, cell-based; procedure, shortened: as §1
MCF7 [11] = assay: Induction of mitochondrial outer membrane damage in human MCF7 cells assessed as morphological changes by measuring appearance of fragmented punctate structure at IC50 measured after 24 hrs by mitotracker red based confocal microscopy; assay type: cell-based
MCF7 [12] = assay: Induction of ROS generation in human MCF7 cells assessed as increase in red fluorescence at IC50 measured after 24 hrs by MitoSox dye based confocal microscopy; assay type: functional, cell-based
Procedure, shortened: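 MCF7 cells exposed 24 h, then stained with MitoSox, which gives red fluorescence with sub-cellular superoxide; signal compared with non-treated control cells by confocal microscopy.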

**Q.** For `COc1ccc2c(c1)c(CC(=O)OCCCCC[P+](c1ccc(C)cc1)(c1ccc(C)cc1)c1ccc(C)cc1)c(C)n2C(=O)c1ccc(Cl)cc1`, which IC50 at 24 h [1] is on record?
**A.** 10.2 µM

**Q.** What about the IC50 (MCF7 [2]) of the same compound?
**A.** 5.8 µM

**Q.** Which “fold change (FC)” value (MCF7 [3]) does the source give for `CC(C)Cc1ccc(C(C)C(=O)O)cc1` (stereo not drawn) [IBUPROFEN] here?
**A.** 1.3

**Q.** And the IC50 at 24 h [1]?
**A.** > 40 µM

**Q.** And the Activity (MCF7 [4])?
**A.** Active

**Q.** And the Activity (MCF7 [5])?
**A.** Active

**Q.** What about the IC50 (MCF7 [2]) of the same compound?
**A.** > 50 µM

**Q.** What about the Activity (MCF7 [6]) of the same compound?
**A.** Active

**Q.** And the Activity (MCF7 [7])?
**A.** Active

**Q.** Which “fold change (FC)” value (MCF7 [3]) does the source give for `CC(C)Cc1ccc(C(C)C(=O)OCCCCC[P+](c2ccccc2)(c2ccccc2)c2ccccc2)cc1` (stereo not drawn) here?
**A.** 3.2

**Q.** What about the Activity (MCF7 [8]) of the same compound?
**A.** Active

**Q.** What about the IC50 at 24 h [1] of the same compound?
**A.** > 40 µM

**Q.** And the IC50 (MCF7 [2])?
**A.** 10.3 µM

**Q.** And the Activity (MCF7 [6])?
**A.** Active

**Q.** And the Activity (MCF7 [9])?
**A.** Active

**Q.** What about the Activity (MCF7 [10]) of the same compound?
**A.** Active

**Q.** What about the Activity (MCF7 [7]) of the same compound?
**A.** Active

**Q.** What about the Activity (MCF7 [11]) of the same compound?
**A.** Active

**Q.** What about the Activity (MCF7 [12]) of the same compound?
**A.** Active

**Q.** With `COc1ccc([P+](CCCCCOC(=O)C(C)c2ccc(CC(C)C)cc2)(c2ccc(OC)cc2)c2ccc(OC)cc2)cc1` (stereo not drawn) as the compound, how does the IC50 at 24 h [1] read?
**A.** > 40 µM

**Q.** And the IC50 (MCF7 [2])?
**A.** 32 µM

**Q.** For `COc1ccc2c(c1)c(CC(=O)OCCCCC[P+](c1ccccc1)(c1ccccc1)c1ccccc1)c(C)n2C(=O)c1ccc(Cl)cc1`, which “fold change (FC)” value (MCF7 [3]) is on record?
**A.** 2.4

**Q.** What about the Activity (MCF7 [8]) of the same compound?
**A.** Active

**Q.** And the IC50 at 24 h [1]?
**A.** 22 µM

**Q.** What about the IC50 (MCF7 [2]) of the same compound?
**A.** 1 µM

**Q.** And the Activity (MCF7 [6])?
**A.** Active

**Q.** What about the Activity (MCF7 [9]) of the same compound?
**A.** Active

**Q.** And the Activity (MCF7 [10])?
**A.** Active

**Q.** What about the Activity (MCF7 [7]) of the same compound?
**A.** Active

**Q.** What about the Activity (MCF7 [11]) of the same compound?
**A.** Active

**Q.** And the Activity (MCF7 [12])?
**A.** Active

**Q.** Which IC50 at 24 h [1] does the source give for `COc1ccc([P+](CCCCCOC(=O)Cc2c(C)n(C(=O)c3ccc(Cl)cc3)c3ccc(OC)cc23)(c2ccc(OC)cc2)c2ccc(OC)cc2)cc1` here?
**A.** 35.2 µM

**Q.** What about the IC50 (MCF7 [2]) of the same compound?
**A.** 4.5 µM

**Q.** For `COc1ccc2c(c1)c(CC(=O)O)c(C)n2C(=O)c1ccc(Cl)cc1` [INDOMETHACIN], which “fold change (FC)” value (MCF7 [3]) is on record?
**A.** 2.4

**Q.** And the Activity (MCF7 [8])?
**A.** Active

**Q.** What about the IC50 at 24 h [1] of the same compound?
**A.** > 40 µM

**Q.** What about the Activity (MCF7 [4]) of the same compound?
**A.** Active

**Q.** And the Activity (MCF7 [5])?
**A.** Active

**Q.** And the IC50 (MCF7 [2])?
**A.** > 50 µM

**Q.** And the Activity (MCF7 [6])?
**A.** Active

**Q.** And the Activity (MCF7 [10])?
**A.** Active

**Q.** And the Activity (MCF7 [7])?
**A.** Active

**Q.** Which results are given for `CC(C)Cc1ccc(C(C)C(=O)OCCCCC[P+](c2ccc(F)cc2)(c2ccc(F)cc2)c2ccc(F)cc2)cc1` (stereo not drawn)?
**A.** IC50 at 24 h [1]: 35 µM; IC50 (MCF7 [2]): > 50 µM

**Q.** With `Cc1ccc([P+](CCCCCOC(=O)C(C)c2ccc(CC(C)C)cc2)(c2ccc(C)cc2)c2ccc(C)cc2)cc1` (stereo not drawn) as the compound, how does the IC50 at 24 h [1] read?
**A.** > 40 µM

**Q.** What about the IC50 (MCF7 [2]) of the same compound?
**A.** 25.6 µM

**Q.** Which results are given for `COc1ccc2c(c1)c(CC(=O)OCCCCC[P+](c1ccc(F)cc1)(c1ccc(F)cc1)c1ccc(F)cc1)c(C)n2C(=O)c1ccc(Cl)cc1`?
**A.** IC50 at 24 h [1]: 11.2 µM; IC50 (MCF7 [2]): 25.7 µM
